# Experimental data pooled from the literature.
# Each line is one published result; the experiments were not run side by side.
# KIT autoinhibited: Mast/stem cell growth factor receptor Kit, autoinhibited (KIT, Homo sapiens, UniProt P10721)
# KIT L576P: Mast/stem cell growth factor receptor Kit (KIT, Homo sapiens, UniProt P10721, L576P)
# KIT D816V: Mast/stem cell growth factor receptor Kit (KIT, Homo sapiens, UniProt P10721, D816V)
# KIT D816H: Mast/stem cell growth factor receptor Kit (KIT, Homo sapiens, UniProt P10721, D816H)
# KIT: Mast/stem cell growth factor receptor Kit (KIT, Homo sapiens, UniProt P10721)
# KIT V559D: Mast/stem cell growth factor receptor Kit (KIT, Homo sapiens, UniProt P10721, V559D)
# KIT A829P: Mast/stem cell growth factor receptor Kit (KIT, Homo sapiens, UniProt P10721, A829P)
# KIT V559D/V654A: Mast/stem cell growth factor receptor Kit (KIT, Homo sapiens, UniProt P10721, V559D/V654A)
SMILES,target,observed,method,concentration,remaining binding
COc1cnc(Nc2cccc(S(N)(=O)=O)c2)nc1N1CCN(c2ccccc2)CC1,KIT autoinhibited,binding,competition with immobilised ligand,1 µM,90%
C[C@@H]1CCN(c2nccc(-c3cnn4ncccc34)n2)C1,KIT L576P,binding,,1 µM,100%
O=C(NCCCN1CCOCC1)c1ccc(Nc2ncc(Cl)c(-c3ccc(Cl)s3)n2)cc1,KIT D816V,binding,competition with immobilised ligand,1 µM,26%
O=C(NCC1CCOCC1)c1n[nH]cc1NC(=O)c1c(F)cccc1F,KIT D816H,binding,competition with immobilised ligand,1 µM,69%
COc1cccc(CNC(=O)c2nc3scc(COCc4ccc(C(=O)O)cc4)c3c(=O)[nH]2)c1,KIT D816V,cell-free assay,competition with immobilised ligand,1 µM,100%
COc1cnc(Nc2cccc(S(N)(=O)=O)c2)nc1N1CCN(c2ccccc2)C(=O)C1,KIT,binding,competition with immobilised ligand,1 µM,98%
CC(C)(O)c1cncc(-c2nc3ccc(F)cc3n2C2CC2)c1,KIT D816H,cell-free assay,competition with immobilised ligand,1 µM,100%
C[C@@H](c1ccc(-n2cnc3c(N)ncnc32)cc1)N1CCc2nn(C)c(Cc3ccccc3)c2C1=O,KIT D816H,binding,competition with immobilised ligand,0.1 µM,64%
O=C(NS(=O)(=O)c1ccc(NCC2CCOCC2)c([N+](=O)[O-])c1)c1ccc(N2CCN(Cc3ccc(C(F)(F)F)cc3-c3ccc(Cl)cc3)CC2)cc1Oc1cnc2[nH]ccc2c1,KIT V559D,cell-free assay,competition with immobilised ligand,1 µM,100%
N[C@@H]1CCN(c2nccc(-c3cnn4ncccc34)n2)C1,KIT D816H,binding,,1 µM,100%
O=C(Nc1c[nH]nc1C(=O)NC1CCNCC1)c1cc(F)cc(F)c1,KIT D816H,binding,competition with immobilised ligand,1 µM,100%
COc1ccnn2ncc(-c3ccnc(N(C)C)n3)c12,KIT,binding,,1 µM,100%
Nc1ncc2c(n1)-c1c([nH]c3ccc(C#CC4CC4)cc13)CCCC2,KIT A829P,binding,competition with immobilised ligand,1 µM,72%
Cc1cnn2ncc(-c3ccnc(N(C)C)n3)c2c1,KIT,binding,,1 µM,100%
O=C(c1ccc(Nc2ncc(Cl)c(-c3cc4ccccc4s3)n2)cc1)N1CCC(N2CCCC2)CC1,KIT V559D,binding,competition with immobilised ligand,1 µM,6.6%
COc1ncc2cc3ccccc3nc2c1C#N,KIT autoinhibited,cell-free assay,competition with immobilised ligand,5 µM,98%
CN(C)c1nccc(-c2cnn3ncccc23)n1,KIT D816V,binding,,1 µM,60%
O=C(O)[C@@H]1[C@@H](Cn2nnc3ccccc3c2=O)CC[C@H]1C(=O)c1ccc(OCCC2CCOCC2)cc1,KIT D816H,cell-free assay,competition with immobilised ligand,1 µM,68%
CN1CCN(c2ccc(Nc3nccc(-c4cccc([N+](=O)[O-])c4)n3)cc2C(F)(F)F)CC1,KIT V559D,binding,,10 µM,0%
Cc1cnc(Nc2ccc(C(=O)N3CCC(N4CCCC4)CC3)cc2)nc1-c1cc2ccccc2s1,KIT V559D/V654A,binding,competition with immobilised ligand,1 µM,29%
CNC(=O)[C@@H]1CC[C@@H](n2c(-c3ccc4cnccc4c3)nc3ccc(C(=O)NCc4cccc(C(N)=O)c4)cc32)C1,KIT L576P,binding,competition with immobilised ligand,1 µM,99%
CN(C)c1ncc(F)c(-c2cnn3ncccc23)n1,KIT D816H,binding,,1 µM,72%
O=C(NCCCN1CCOCC1)c1ccc(Nc2nccc(-c3cc4ccccc4s3)n2)cc1,KIT,binding,competition with immobilised ligand,1 µM,63%
Cc1cc(NC(=O)c2cccc(S(F)(F)(F)(F)F)c2)cc(-n2ccn3nc(-c4cccnc4)cc23)c1,KIT,cell-free assay,competition with immobilised ligand,1 µM,89.5%
CCN1CCN(Cc2ccc(C(=O)Nc3ccc(C)c(Oc4ccc5c(c4)CC(=O)N5)c3)cc2C(F)(F)F)CC1,"Mast/stem cell growth factor receptor Kit (KIT, Homo sapiens, UniProt P10721, T670I/V559D)",binding,competition with immobilised ligand,1 µM,58%
C=CC(=O)N1CCC(C(=O)NCC(=O)N2CCN(c3nc(-c4cnc(N)nc4C(F)F)nc(N4CCOCC4)n3)CC2)CC1,KIT autoinhibited,binding,competition with immobilised ligand,1 µM,35%
c1cncc(-c2cccc(Nc3nccc(NC4CCCCC4)n3)c2)c1,KIT V559D/V654A,binding,competition with immobilised ligand,10 µM,43%
CN(c1nccc(-c2cnn3ncccc23)n1)C1CC1,KIT A829P,binding,,1 µM,88%
O=C(c1ccc(Nc2ncc(Cl)c(-c3ccc(Cl)s3)n2)cc1)N1CCC(N2CCCC2)CC1,KIT D816V,binding,competition with immobilised ligand,1 µM,17%
O=c1nc(-c2ccccn2)sc2ccccc12,KIT V559D/V654A,binding,competition with immobilised ligand,1 µM,100%
CN1CCN(c2ccc(Nc3nccc(-c4ccccc4)n3)cc2C(F)(F)F)CC1,KIT V559D,binding,,10 µM,0.05%
COc1ccc2cc(OCC3(C(=O)O)CN(C(=O)c4ccc(F)cc4)C3)ccc2c1,KIT L576P,cell-free assay,competition with immobilised ligand,1 µM,100%
F[C@@H]1CCN(c2nccc(-c3cnn4ncccc34)n2)C1,KIT A829P,binding,,1 µM,74%
O=C(c1ccc(Nc2nccc(-c3cc4ccccc4s3)n2)cc1)N1CCC(N2CCCC2)CC1,KIT,binding,competition with immobilised ligand,1 µM,53%
CNC(=O)c1ccc(Nc2ncc(C(F)(F)F)c(NCc3nccnc3N(C)S(C)(=O)=O)n2)cc1,KIT L576P,cell-free assay,competition with immobilised ligand,0.1 µM,86%
